# Shown is part of a subset that was picked to be rich in hits.
# T cruzi growth-1 – blocks T. cruzi growth in NIH3T3 culture; AID 624255; T. cruzi beta-gal in NIH3T3, GalScreen luminescence, 90 h; inhibition, % at 8.34 µM; 5.9% of 77,000 active;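 active = mean inhibition above about 93%, with at least 55% of replicates each passing it, limit read from the data, passing the limit was not always enough; inconclusive = only one of those two conditions holds; inactive = neither condition holds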
# IDH1 mut inh – inhibitors of human IDH1 R132H; AID 624101; 0.18% of 70,000 active; inhibition, % at 10 µM; O75874; IDH1 R132H reductase, diaphorase/resazurin fluorescence, 60 min; in the data active = inhibition above about 34%; inconclusive = no clear call, values can overlap the other calls; inactive = below about 11%;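 also: 0% = DMSO and 100% = no enzyme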
# Target sequence (O75874 whole entry R132H): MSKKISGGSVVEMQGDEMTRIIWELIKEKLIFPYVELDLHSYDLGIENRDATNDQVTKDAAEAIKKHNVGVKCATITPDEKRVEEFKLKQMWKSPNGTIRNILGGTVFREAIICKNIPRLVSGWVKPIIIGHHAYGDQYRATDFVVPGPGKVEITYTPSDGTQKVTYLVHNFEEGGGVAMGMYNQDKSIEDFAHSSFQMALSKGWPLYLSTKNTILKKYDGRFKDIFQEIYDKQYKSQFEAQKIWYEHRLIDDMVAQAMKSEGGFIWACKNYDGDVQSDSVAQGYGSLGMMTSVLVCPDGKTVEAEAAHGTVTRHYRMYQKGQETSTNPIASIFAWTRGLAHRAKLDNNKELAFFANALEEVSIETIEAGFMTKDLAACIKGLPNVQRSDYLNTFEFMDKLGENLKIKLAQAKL
# GASC1 inh – blocks human GASC-1 (KDM4C) demethylase activity | 0.15% of 96,000 active | GST-KDM4C 2-372, H3K9me3 peptide, LANCE TR-FRET | Q9H3R0 | inhibition, % at 12.5 µM;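 active = mean replicate inhibition above about 25%, with at least 55% of replicates also reaching it, limit read from the data, passing the limit was not always enough; inconclusive = only one of those two conditions met; inactive = neither condition met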
# Target sequence (Q9H3R0 2-372 limits assumed): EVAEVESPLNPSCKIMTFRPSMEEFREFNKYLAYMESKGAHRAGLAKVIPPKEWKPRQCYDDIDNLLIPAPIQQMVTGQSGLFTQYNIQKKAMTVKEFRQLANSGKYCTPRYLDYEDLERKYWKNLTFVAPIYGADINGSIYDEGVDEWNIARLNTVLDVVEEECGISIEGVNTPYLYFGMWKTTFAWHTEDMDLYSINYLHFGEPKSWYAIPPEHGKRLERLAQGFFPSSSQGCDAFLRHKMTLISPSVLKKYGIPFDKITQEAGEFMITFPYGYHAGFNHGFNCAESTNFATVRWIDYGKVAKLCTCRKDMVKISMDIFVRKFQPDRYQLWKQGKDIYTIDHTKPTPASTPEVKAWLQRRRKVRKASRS
#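 System: N-terminal GST-fused human GASC-1 (KDM4C) fragment, residues 2-372 / Amount: 10 nM GST-KDM4C in enzyme reaction / Also added: H3K9me3 peptide with Fe(II)/2OG / Times: 30 min demethylation and 1 h detection at room temperature / Signal: LANCE TR-FRET / Read-out basis: Fall in 671/618 emission ratio as inhibition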
# T cruzi growth-2 – Trypanosoma cruzi proliferation inhibition; shares compounds with T cruzi growth-1; T. cruzi beta-gal in NIH3T3, GalScreen luminescence, 90 h; inhibition, % at 8.35 µM; 72% of 5,600 active;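 active = mean replicate inhibition above about 95% and at least 55% of replicates individually reaching it, limit read from the data; inconclusive = only one of the two criteria is met; inactive = neither criterion is met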
# T cruzi growth-3 – Trypanosoma cruzi proliferation inhibition; shares compounds with T cruzi growth-1; T. cruzi beta-gal in NIH3T3, GalScreen luminescence, 90 h; inhibition, % at 2.09 µM; 21% of 5,600 active;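 active = mean inhibition above about 95%, with at least 55% of replicates also reaching it, limit read from the data; inconclusive = meets just one of the two conditions; inactive = meets neither condition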;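 also: plate controls were neutral control median for no effect and positive control median for full effect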
# 3T3 cytotox – cytotoxicity in mouse NIH/3T3 fibroblasts | NIH/3T3 viability, CellTiter-Glo ATP luminescence, 90 h | shares compounds with T cruzi growth-1 | 14% of 5,600 active | cytotoxicity (signal decrease), % at 8.35 µM;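 active = mean signal decrease across replicates above about 35% based on untreated-well scatter, with enough replicates individually passing, limit read from the data; inconclusive = no rule stated though some were filed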;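 also: 0% = median of neutral control wells and 100% = median of positive control wells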
# NIH3T3 tox 2 – kills mouse NIH/3T3 fibroblasts; shares compounds with T cruzi growth-1; NIH/3T3 viability, CellTiter-Glo ATP luminescence, 90 h; inhibition, % at 24.9 µM; 56% of 5,600 active; AID 651744;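 active = mean loss of cell viability signal at or above a set limit, and enough replicates individually reaching it; inconclusive = meets only the mean limit or only the replicate share; inactive = meets neither condition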;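 also: 0% = median of neutral control wells and 100% = median of positive control wells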
# Active calls of the source: *; ? = inconclusive; nt = no result given.
SMILES,T cruzi growth-1,IDH1 mut inh,GASC1 inh,T cruzi growth-2,T cruzi growth-3,3T3 cytotox,NIH3T3 tox 2
C[C@H](CO)N1C[C@H](C)[C@H](CN(C)Cc2ccccc2)OCc2ccccc2-c2ccccc2C1=O,31.5,-1.8,-0.7,nt,nt,nt,nt
C[C@@H]1CN([C@@H](C)CO)C(=O)c2cc(NC(=O)Nc3ccc(C(F)(F)F)cc3)ccc2O[C@@H](C)CCCCO[C@H]1CN(C)C(=O)C1CCCCC1,119.0*,nt,0.4,108.1*,111.0*,2.8,7.5
N#C[C@@H]1[C@@H](c2ccc(C3=CCCCC3)cc2)[C@H](CO)N1C(=O)c1ccccn1,67.0,nt,0.7,nt,nt,nt,nt
COc1ccccc1-c1ccc([C@H]2[C@@H](CO)N(C(=O)C3CCCCC3)[C@H]2C#N)cc1,74.4,-1.9,0.1,nt,nt,nt,nt
CCSc1n[nH]c(-c2c(Cl)c(CC)nn2C)n1,nt,-0.8,nt,nt,nt,nt,nt
C[C@H](CO)N1C[C@H](C)[C@@H](CN(C)Cc2cccnc2)Oc2cc(Br)ccc2S1(=O)=O,111.1*,nt,14.4,92.5,66.9,-4.9,39.5*
COc1cccc(-c2ccc3c(c2)O[C@@H](CN(C)Cc2cccnc2)[C@H](C)CN([C@H](C)CO)S3(=O)=O)c1,111.7*,9.5,3.7,?,92.4,55.6*,103.8*
O=C(CC1(O)C(=O)Nc2ccc(I)cc21)c1ccccn1 (stereo unspecified),nt,3.8,nt,nt,nt,nt,nt
C/C=C/c1cnc2c(c1)C(=O)N([C@H](C)CO)C[C@@H](C)[C@H](CN(C)C(=O)Nc1ccccc1F)O2,3.6,-0.2,-1.4,nt,nt,nt,nt
O=C(CSc1nc2sc3c(c2c(=O)n1Cc1ccco1)CCC3)c1cc(Cl)sc1Cl,nt,0.0,nt,nt,nt,nt,nt
O=C(Nc1ccc(I)cc1C(=O)NCc1ccco1)c1ccco1,nt,-0.1,nt,nt,nt,nt,nt
COc1ccc(C#Cc2cnc3c(c2)C(=O)N([C@@H](C)CO)C[C@@H](C)[C@H](CN(C)C(C)=O)O3)cc1,18.9,-0.5,0.1,nt,nt,nt,nt
Cc1c(Cl)c(C(F)(F)F)nn1CC(=O)Nc1ccc(C#N)cc1,nt,-0.4,nt,nt,nt,nt,nt
O=C1NC(=O)C(c2c[nH]c3ccccc23)=C1c1c[nH]c2ccccc12,nt,-0.5,nt,nt,nt,nt,nt
C/C=C/c1ccc([C@H]2[C@H](CO)N3CCCCN(C(=O)Nc4ccc(F)cc4)C[C@@H]23)cc1,89.9,nt,1.0,nt,nt,nt,nt
COc1ccc(C)cc1S(=O)(=O)N(C)CC(=O)Nc1ccc(F)c(Cl)c1,nt,-0.2,nt,nt,nt,nt,nt
C[C@H](CO)N1C[C@H](C)[C@@H](CN(C)S(C)(=O)=O)Oc2cc(C#CC3CCCC3)ccc2S1(=O)=O,123.3*,-2.7,3.5,102.1*,35.5,20.3,65.9*
C[C@@H]1CN([C@H](C)CO)C(=O)c2cc(NC(=O)Nc3ccccc3)ccc2O[C@@H](C)CCCCO[C@@H]1CN(C)C(=O)Cc1ccccc1,-6.4,-0.5,-1.0,nt,nt,nt,nt
C[C@H](CO)N1C[C@H](C)[C@@H](CN(C)C(=O)C2CCCCC2)OCCCC[C@H](C)Oc2ccc(NC(=O)Nc3cccc4ccccc34)cc2C1=O,118.9*,nt,0.0,88.3,48.7,-11.7,?
CC(C)NC(=O)Nc1ccc2c(c1)C(=O)N([C@@H](C)CO)C[C@@H](C)[C@@H](CN(C)Cc1ccccc1)OCCCC[C@H](C)O2,102.9*,2.2,-0.5,39.4,10.3,14.2,8.6
C[C@H](CO)N1C[C@H](C)[C@H](CN(C)Cc2ccc(C(F)(F)F)cc2)Oc2ccc(NC(=O)CCN3CCOCC3)cc2CC1=O,?,-1.2,1.1,-41.7,19.0,-5.3,2.7
Cc1ccc([N+](=O)[O-])cc1NC(=O)CSc1nnc(-c2ccc(Br)cc2)o1,nt,0.2,nt,nt,nt,nt,nt
C[C@@H]1CCCCO[C@@H](CN(C)Cc2ccc3c(c2)OCO3)[C@H](C)CN([C@@H](C)CO)C(=O)c2cc(NC(=O)Nc3ccc(F)cc3)ccc2O1,109.8*,6.5,-1.1,98.2*,60.2,30.9,92.4*
C[C@@H]1CCCCO[C@H](CN(C)S(=O)(=O)c2ccc(Cl)cc2)[C@H](C)CN([C@H](C)CO)C(=O)c2cc(NS(=O)(=O)c3ccc(F)cc3)ccc2O1,87.8,0.4,0.6,nt,nt,nt,nt
NN(CCO)C(=S)NCc1ccc(Cl)cc1,nt,0.0,nt,nt,nt,nt,nt
SMILES,T cruzi growth-1,IDH1 mut inh,GASC1 inh,T cruzi growth-2,T cruzi growth-3,3T3 cytotox,NIH3T3 tox 2
C[C@@H]1CN([C@@H](C)CO)C(=O)c2cccc(N(C)C)c2O[C@H]1CN(C)Cc1ccc(C(=O)Nc2ccccc2N)cc1,90.1,-0.1,5.4,nt,nt,nt,nt
CCn1c(SCC(=O)N2c3ccccc3Sc3ccccc32)nnc1-c1cccc(Cl)c1,nt,0.2,nt,nt,nt,nt,nt
CCC(Sc1ncccn1)C(=O)Nc1c(C)cccc1C (stereo unspecified),nt,-0.1,nt,nt,nt,nt,nt
Cc1ccc(S(=O)(=O)N(C)C[C@H]2Oc3cc(Br)ccc3S(=O)(=O)N([C@@H](C)CO)C[C@H]2C)cc1,nt,-5.2,-3.0,nt,nt,nt,nt
Cc1ccc(-c2nnc(SCC(=O)c3cccc([N+](=O)[O-])c3)n2C)cc1,nt,0.7,nt,nt,nt,nt,nt
O=P(CCNCc1cccnc1)(c1ccccc1)c1ccccc1,nt,1.2,nt,nt,nt,nt,nt
O=S(=O)(c1ccccc1F)N1CCCCN2[C@@H](CO)[C@@H](c3ccc(-c4ccncc4)cc3)[C@@H]2C1,?,nt,0.4,107.0*,35.3,30.3,26.5*
C[C@@H]1CN([C@@H](C)CO)C(=O)Cc2cc(NC(=O)CCCCCC(=O)Nc3ccccc3N)ccc2O[C@H]1CN(C)Cc1ccc2c(c1)OCO2,nt,-1.6,nt,nt,nt,nt,nt
N#C[C@H]1[C@H](c2ccc(C#Cc3ccccc3F)cc2)[C@@H](CO)N1C(=O)C1CCC1,99.2*,nt,-2.5,102.7*,100.9*,-5.5,5.5
O=S(=O)(c1ccccc1)N1CC[C@H]2[C@H](CO)Nc3ccc(C#Cc4cccc(F)c4)cc3[C@H]21,nt,nt,-7.6,nt,nt,nt,nt
CC(C(=O)Nc1ccccc1Br)N(c1ccc(Cl)cc1)S(C)(=O)=O (stereo unspecified),nt,-0.1,nt,nt,nt,nt,nt
O=C(CSc1nnc(-c2ccccc2)c(-c2ccccc2)n1)C1CC1,nt,0.1,nt,nt,nt,nt,nt
CCOC(=O)c1c(NC(=O)COc2cccc(Cl)c2)sc(C)c1C,nt,0.4,nt,nt,nt,nt,nt
CC(C)CC#Cc1ccc2c(c1)O[C@@H](CN(C)S(=O)(=O)c1cccc(F)c1)[C@H](C)CN([C@@H](C)CO)S2(=O)=O,110.2*,-0.4,4.6,?,114.6*,33.6,68.2*
COC(=O)CNC(=O)c1cn(-c2ccccc2)nc1-c1cccc(Br)c1,nt,-0.7,nt,nt,nt,nt,nt

# From PubChem
